Screening data deposited in PubChem BioAssay by Sanford-Burnham Center for Chemical Genomics.
SENP7 block: blocks the human protease SENP7. Q9BQF6. recombinant SENP7, Z-RLRGG-aminoluciferin luminescence, 40 min. inhibition, % at 5 µM. 330,000 tested, 1.5% active. AID 434973;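 active = inhibition above about 50% at the single test dose, limit read from the data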;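 note: plate controls were DMSO with enzyme for no effect and no enzyme buffer wells for full effect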
SENP8 block-1: SENP8 protease inhibition | Q96LD8 | purified SENP8, Z-RLRGG-aminoluciferin cleavage, luminescence | inhibition, % at 10 µM | 330,000 tested, 1.2% active; in the data active = inhibition above about 50%
SENP8 block-2: blocks human SENP8 cleavage of Nedd8 substrate | Q96LD8 | recombinant SENP8, Nedd8 substrate fluorescence | 360,000 tested, 0.64% active | inhibition, % at 20 µM; in the data active = inhibition mostly above about 40%, no sharp cut-off; inactive = mostly below about 27%
SENP6 block: blocks the human protease SENP6. 330,000 tested, 1.8% active. Q9GZR1. inhibition, % at 10 µM. AID 2599. Recombinant SENP6 catalytic domain, aminoluciferin luminescence;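 active = inhibition above about 50% at the single tested dose, limit read from the data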;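 note: plate controls were DMSO wells with enzyme for no effect and DMSO wells lacking enzyme for full effect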
SENP1 FRET inh: blocks the human SENP1 SUMO protease catalytic domain. Q9P0U3. recombinant SENP1 catalytic domain, CyPet-SUMO1-YPet FRET cleavage. inhibition, % at 10 µM. 360,000 tested, 0.21% active. AID 624204;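 active = inhibition at least 30% at 10 µM, raw YFP signal under a set limit, fluorescence ratio 0.5 to 1.5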;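 note: 0% = enzyme with DMSO and 100% = no enzyme wells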
Target sequence (Q9P0U3 419-644 limits assumed): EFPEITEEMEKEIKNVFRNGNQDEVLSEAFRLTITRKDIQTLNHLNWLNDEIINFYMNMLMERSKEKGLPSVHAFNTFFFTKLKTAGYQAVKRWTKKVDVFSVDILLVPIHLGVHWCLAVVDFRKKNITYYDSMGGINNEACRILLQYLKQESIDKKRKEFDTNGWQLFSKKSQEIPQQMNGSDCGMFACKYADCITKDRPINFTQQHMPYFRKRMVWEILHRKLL
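System: Recombinant human SENP1 catalytic domain, His6-tagged | Incubation: Enzyme reaction for 50 min at room temperature, dark | Medium: Tris pH 8 with BME, BSA, NP40 and catalase | Also added: 25 nM SUMO1 FRET substrate | Compound: 10 µM single point, 0.5% DMSO | Measured by: FRET fluorescence in CFP and YFP emission channels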
SENP8 confirm: confirmation of human SENP8 protease inhibitors; 6,200 tested, 40% active; inhibition, % at 12.5 µM; Recombinant SENP8, Z-RLRGG-aminoluciferin luminescence, 60 min; shares compounds with SENP7 block;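 active = mean inhibition across replicates above about 50%, limit read from the data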
SENP6 conf: human SENP6 inhibition, confirmed; shares compounds with SENP7 block; recombinant SENP6, Z-RLRGG-aminoluciferin luminescence; inhibition, % at 12.5 µM; 6,200 tested, 58% active; AID 488915
SENP7 conf: confirmation of human SENP7 protease inhibitors; shares compounds with SENP7 block; recombinant SENP7, Z-RLRGG-aminoluciferin luminescence, 40 min; inhibition, % at 12.5 µM; 6,200 tested, 69% active
Casp3 SENP sel: caspase-3 inhibition (SENP selectivity assay); shares compounds with SENP7 block; 6,200 tested, 60% active; inhibition, % at 12.5 µM; AID 488918; purified caspase-3, Z-DEVD-aminoluciferin luminescence, 60 min;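 active = mean inhibition above about 50%, limit read from the data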;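 note: plate controls were enzyme with DMSO for no effect and wells without caspase-3 for full effect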
Target sequence (P42574 28-227 limits assumed): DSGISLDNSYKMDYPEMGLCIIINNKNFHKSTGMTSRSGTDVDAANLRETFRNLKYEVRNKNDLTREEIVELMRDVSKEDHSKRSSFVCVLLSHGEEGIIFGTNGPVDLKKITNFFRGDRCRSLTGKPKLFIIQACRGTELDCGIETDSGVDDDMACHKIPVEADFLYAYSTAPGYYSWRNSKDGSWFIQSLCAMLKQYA
Luc interf: counter-screen for SENP inhibitors: luminescence interference; Pre-incubated SENP8/Z-RLRGG-aminoluciferin, luciferase luminescence interference; AID 488919; 6,200 tested, 39% active; shares compounds with SENP7 block; inhibition, % at 12.5 µM;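 active = mean inhibition above about 50% when retested at one dose, limit read from the data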;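 note: plate controls were DMSO wells with completed reaction for no effect and substrate without enzyme for full effect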
Starred values were filed as active, the others as inactive; / = no result given. Sampled rows, rich in hits. Any-hit rate of the full collection: about 2.5%.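 Rule for the calls, unless noted: active = mean inhibition above about 50% in the one-dose retest (limit read from the data); inactive = the rest.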

SMILES	SENP7 block	SENP8 block-1	SENP8 block-2	SENP6 block	SENP1 FRET inh	SENP8 confirm	SENP6 conf	SENP7 conf	Casp3 SENP sel	Luc interf
N=c1oc2ccccc2cc1C(=O)NC1CCCCCC1	34	27	-6	47	0	/	/	/	/	/
O=C(CCCC(=O)c1ccccc1)NCCc1ccccc1	1	3	27	5	1	/	/	/	/	/
Cc1nc(/C(N)=N/OC(=O)c2ccc(Cl)cc2)c(C(F)(F)F)o1	82*	58*	11	69*	6	74*	70*	94*	88*	78*
CC(C)(C)c1ccc(OCc2nc(-c3ccccn3)no2)c(Br)c1	43	18	18	59*	-1	45	57*	74*	33	21
C/C(=N\Nc1ccc(C#N)cc1[N+](=O)[O-])c1ccc(O)cc1	-3	0	44*	-18	3	/	/	/	/	/
COC(=O)Nc1nnc(/C=C/c2ccc(OC)cc2)s1	-1	37	-400	59*	-25	/	/	/	/	/
CSc1ncnc2c1ncn2CCCN1CCN(c2ccccn2)CC1	/	/	1	/	1	/	/	/	/	/
Cc1ccc(C(=O)N/C(=C\c2ccc(-c3cccc([N+](=O)[O-])c3)o2)C(=O)NCCCN2CCOCC2)cc1	1	-5	18	7	-2	/	/	/	/	/
O=C(Nc1ccc(-c2nnc(-c3ccccc3)o2)cc1)C(F)(F)F	91*	66*	-196	76*	-1	-7	-3	-5	-4	-16
COc1cccc(Nc2nc(-c3ccc4c(c3)OCCO4)cs2)c1	7	30	-38	55*	-4	22	32	69*	8	8
CC(=O)Nc1ccc(N=NC2C(=O)N(C(N)=S)N=C2C)cc1 (stereo not given)	63*	61*	28	70*	2	64*	64*	90*	90*	25
CCOc1ccccc1N1CCN(C(=O)c2cn(CC3CCCCC3)nn2)CC1	-2	6	1	19	3	/	/	/	/	/
O=C(Nc1ccc(C(=O)N2CCN(c3ccccc3)CC2)cc1)C1=CSCCO1	-3	14	3	-19	2	/	/	/	/	/
COc1ccc(-c2nnc(SCc3ccccc3F)o2)cc1	67*	53*	15	69*	4	68*	70*	89*	49	51*
COc1ccc(-c2ccnc(-c3ccc(O)cc3)n2)cc1	5	-2	4	8	1	/	/	/	/	/
O=C1/C(=C/Nc2cccc([N+](=O)[O-])c2)CCc2ccccc21	29	61*	-126	19	-31	2	81*	92*	60*	24
CCC(=O)Oc1ccc(NC(=O)c2ccco2)cc1	6	-17	11	-27	2	/	/	/	/	/
CCOc1ccc2nc(-c3ccccc3)[nH]c2c1	89*	69*	-277	88*	1	85*	82*	94*	85*	84*
CCOc1cc(/C=C2\SC(=S)N(Nc3ccccc3)C2=O)ccc1O	44	45	35	85*	24	60*	69*	81*	24	55*
C=CCn1c(O)c(N=Nc2ccccc2O)c2ccccc21	9	-8	17	-6	34	/	/	/	/	/
O=C(COc1ccc([N+](=O)[O-])cc1)Nc1nnc(-c2cccnc2)s1	6	3	7	1	-3	/	/	/	/	/
Cc1ccc(C2=C(O)c3ccccc3C(=O)C2=O)cc1	-2	-7	10	11	-3	/	/	/	/	/
CC(C)=CCC1=C(OCC(=O)O)C(=O)c2ccccc2C1=O	36	76*	72*	-17	5	80*	87*	65*	10	9
CCCc1ccc(-c2ccc(C(=O)O)cc2)nc1	67*	59*	7	69*	1	70*	66*	90*	73*	70*
